Activity calls are given as the source filed them. No cut-off for these calls is given here.
Experiments:
[1] = biological target: T1, 5-hydroxytryptamine receptor 1B (Homo sapiens, UniProt P28222); assay: Binding affinity to 5HT1B receptor expressed in CHO cells; assay type: cell-based
In short: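 Frozen membranes from stably transfected CHO cells expressing 5-HT1B, 10 μg/well. Buffer: 50 mM Tris-HCl, 4 mM MgCl2, 4 mM CaCl2, 1 mM EDTA, pH 7.4. [3H]GR125743 at 0.5 nM final; nonspecific binding defined with 1 μM AZD1134. 11-point dilutions, 10 μM to 170 pM final. 1 h at room temperature, then WGA yttrium silicate SPA beads for 30 min. IC50 and Ki derived with Kenakin correction for ligand depletion.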

[2] = biological target: T1, 5-hydroxytryptamine receptor 1B; assay: Antagonist activity at 5HT1B receptor expressed in CHO cells by [35S]GTPgammaS assay; assay type: functional, cell-based; set-up: concentration or dose not given beside the values
[3] = biological target: T2, 5-hydroxytryptamine receptor 1A (Homo sapiens) (UniProt P08908); assay: Inhibition of human 5HT1A receptor at 10 uM
T2 sequence (whole entry): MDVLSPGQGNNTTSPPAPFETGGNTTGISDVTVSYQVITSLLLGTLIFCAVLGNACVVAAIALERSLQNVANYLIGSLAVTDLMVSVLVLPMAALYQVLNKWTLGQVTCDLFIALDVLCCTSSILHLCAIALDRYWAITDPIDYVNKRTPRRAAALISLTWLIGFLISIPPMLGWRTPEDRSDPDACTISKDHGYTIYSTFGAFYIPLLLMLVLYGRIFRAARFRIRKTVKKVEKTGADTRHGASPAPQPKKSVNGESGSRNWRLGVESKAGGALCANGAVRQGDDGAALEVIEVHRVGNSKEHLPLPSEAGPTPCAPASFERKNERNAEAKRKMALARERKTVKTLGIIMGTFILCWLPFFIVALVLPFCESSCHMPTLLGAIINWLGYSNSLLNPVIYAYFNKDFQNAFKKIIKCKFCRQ
In short: (§1)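 Radioligand binding assays from an outside panel of 100 targets, single concentration 10 μM, reported as % effect. Receptor species: human for 5-HT1A, 5-HT2A and 5-HT2B; guinea pig for 5-HT4.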

[4] = biological target: 5-hydroxytryptamine receptor 2B (Homo sapiens) (UniProt P41595); assay: Inhibition of human 5HT2B receptor at 10 uM; in short: as §1
5-hydroxytryptamine receptor 2B (Homo sapiens), sequence (P41595 whole entry): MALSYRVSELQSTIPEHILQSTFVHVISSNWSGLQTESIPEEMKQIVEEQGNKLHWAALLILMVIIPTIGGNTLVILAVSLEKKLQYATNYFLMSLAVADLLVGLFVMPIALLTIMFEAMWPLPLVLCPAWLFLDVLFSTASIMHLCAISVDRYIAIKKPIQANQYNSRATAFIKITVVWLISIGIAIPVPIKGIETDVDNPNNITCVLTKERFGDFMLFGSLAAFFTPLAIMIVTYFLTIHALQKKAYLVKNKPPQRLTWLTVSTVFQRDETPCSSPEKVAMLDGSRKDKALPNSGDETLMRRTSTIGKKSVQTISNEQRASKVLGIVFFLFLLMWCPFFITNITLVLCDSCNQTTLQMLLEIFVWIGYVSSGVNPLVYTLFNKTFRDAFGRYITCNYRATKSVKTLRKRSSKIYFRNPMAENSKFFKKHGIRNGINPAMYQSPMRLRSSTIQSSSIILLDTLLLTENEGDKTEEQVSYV

[5] = biological target: 5-hydroxytryptamine receptor 4 (Cavia porcellus) (UniProt O70528); assay: Inhibition of guinea pig 5HT4 receptor at 10 uM; in short: as §1
5-hydroxytryptamine receptor 4 (Cavia porcellus), sequence (O70528 whole entry): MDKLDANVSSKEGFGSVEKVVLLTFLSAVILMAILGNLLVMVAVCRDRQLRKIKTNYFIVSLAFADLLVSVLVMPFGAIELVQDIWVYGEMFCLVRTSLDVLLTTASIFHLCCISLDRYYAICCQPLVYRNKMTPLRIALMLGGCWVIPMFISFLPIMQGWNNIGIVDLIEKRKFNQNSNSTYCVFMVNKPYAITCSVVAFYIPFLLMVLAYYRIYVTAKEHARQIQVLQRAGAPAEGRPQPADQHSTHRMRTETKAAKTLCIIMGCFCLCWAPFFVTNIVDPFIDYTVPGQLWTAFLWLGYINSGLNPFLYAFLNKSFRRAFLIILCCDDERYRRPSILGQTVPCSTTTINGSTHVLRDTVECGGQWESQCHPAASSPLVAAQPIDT

Cavia porcellus = assay: Reversal of NXY041-induced hypothermia in sc dosed guinea pig; assay type: functional, organism-based
[6] = biological target: 5-hydroxytryptamine receptor 2A (Homo sapiens) (UniProt P28223); assay: Inhibition of human 5HT2A receptor at 10 uM; in short: as §1
5-hydroxytryptamine receptor 2A (Homo sapiens), sequence (P28223 whole entry): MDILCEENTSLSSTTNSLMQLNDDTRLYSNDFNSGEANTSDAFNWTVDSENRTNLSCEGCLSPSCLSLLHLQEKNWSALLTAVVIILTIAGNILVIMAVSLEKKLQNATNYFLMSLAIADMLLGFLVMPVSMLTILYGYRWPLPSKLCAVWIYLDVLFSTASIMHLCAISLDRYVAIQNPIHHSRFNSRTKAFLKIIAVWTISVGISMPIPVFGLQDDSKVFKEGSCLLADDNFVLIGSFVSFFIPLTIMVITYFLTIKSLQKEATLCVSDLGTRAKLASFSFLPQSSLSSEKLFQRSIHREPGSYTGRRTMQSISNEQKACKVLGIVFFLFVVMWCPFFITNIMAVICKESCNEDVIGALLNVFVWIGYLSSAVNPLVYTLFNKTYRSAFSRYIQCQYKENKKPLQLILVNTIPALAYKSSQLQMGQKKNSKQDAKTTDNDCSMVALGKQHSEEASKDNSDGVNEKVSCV

[7] = tested on: in vitro phospholipidosis assay (no protein target); assay: in vitro; settings: human

T1 sequence (P28222 whole entry): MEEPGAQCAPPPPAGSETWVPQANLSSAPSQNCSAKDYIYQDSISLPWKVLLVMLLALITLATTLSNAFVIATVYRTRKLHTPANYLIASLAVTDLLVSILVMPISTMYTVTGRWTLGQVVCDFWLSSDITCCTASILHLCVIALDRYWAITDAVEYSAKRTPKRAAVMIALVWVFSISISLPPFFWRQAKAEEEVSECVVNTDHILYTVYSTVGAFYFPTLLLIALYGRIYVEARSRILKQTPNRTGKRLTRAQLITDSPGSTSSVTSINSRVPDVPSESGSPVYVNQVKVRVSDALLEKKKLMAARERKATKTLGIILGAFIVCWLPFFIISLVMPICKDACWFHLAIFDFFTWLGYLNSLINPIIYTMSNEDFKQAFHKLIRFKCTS

Structure (SMILES) | Ki [1] [nM] | Activity [2] [%] | further results
COC1(c2ccc(NC(=O)C3CCc4cc(F)cc(-c5c(C)nn(C)c5C)c4O3)cn2)CCOCC1 (stereo unspecified) | 0.96 | 62 | –
COC1(c2ccc(NC(=O)c3cc(=O)c4cc(F)cc(-c5c(C)nn(C)c5C)c4o3)cn2)CCOCC1 | 0.43 | 90 | inhibition [3]: -8%; inhibition [4]: 4%; inhibition [5]: 30%; Activity (Cavia porcellus): Active; inhibition [6]: -5%
CCC(=O)N1CCN(c2ccc(NC(=O)c3cc(=O)c4cc(F)cc(N5CCN(C)CC5)c4o3)cc2)CC1 | 1.7 | 150 | –
Cc1n[nH]c(C)c1-c1ccc(C)c2c(=O)cc(C(=O)Nc3ccc(N4CCOCC4)cc3)[nH]c12 | – | 33 | –
COc1cc2c(c(N3CCN(C)CC3)c1)O[C@@H](C(=O)Nc1ccc(N3CCOCC3)cc1)CC2 | 12 | 120 | –
Cc1n[nH]c(C)c1-c1ccc(C)c2c(O)cc(C(=O)Nc3ccc(N4CCOCC4)cc3)nc12 | 9.3 | – | inhibition at 300 µM [7]: 12%
